From BindingDB's records for doi:10.1021/jm0110439 (Ghent University, 2002)

Molecular target: T1, Adenosine receptor A1 (Rattus norvegicus, UniProt P25099)
T1 sequence (P25099 whole entry): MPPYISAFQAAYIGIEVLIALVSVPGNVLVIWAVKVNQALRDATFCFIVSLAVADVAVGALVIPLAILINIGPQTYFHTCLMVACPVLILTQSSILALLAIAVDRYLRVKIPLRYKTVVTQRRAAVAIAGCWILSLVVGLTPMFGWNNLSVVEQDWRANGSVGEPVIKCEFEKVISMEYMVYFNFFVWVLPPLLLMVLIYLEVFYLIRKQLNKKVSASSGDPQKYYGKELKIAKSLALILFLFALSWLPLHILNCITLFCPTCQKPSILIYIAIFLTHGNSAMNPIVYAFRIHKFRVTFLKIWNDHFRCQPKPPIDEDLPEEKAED
Experiment: GTP-induced shift at rat Adenosine A1 receptor (A1AR)
How it was run: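 GTP shift taken from these two Ki values. Done only for compounds giving >50% radioligand displacement at 10⁻⁶ M. At least three independent experiments in duplicate.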

GTP shift | Compound
6.4 | C[C@H]1O[C@@H](n2cnc3c(NC4CCCC4)ncnc32)[C@H](O)[C@H]1O [2-(6-Cyclopentylamino-purin-9-yl)-5-methyl-tetrahydro-furan-3,4-diol]
0.69 | O=C(CCCc1cccs1)N[C@@H]1[C@@H](O)[C@H](n2cnc3c(NC4CCCC4)ncnc32)O[C@@H]1CO [N-[5-(6-Cyclopentylamino-purin-9-yl)-4-hydroxy-2-hydroxymethyl-tetrahydro-furan-3-yl]-4-thiophen-2-yl-butyramide]
0.74 | C[C@H]1O[C@@H](n2cnc3c(NC4CCCC4)ncnc32)[C@H](O)[C@H]1NC(=O)C1(c2ccccc2)CCCCC1 [1-Phenyl-cyclohexanecarboxylic acid [5-(6-cyclopentylamino-purin-9-yl)-4-hydroxy-2-methyl-tetrahydro-furan-3-yl]-amide]
0.7 | C[C@H]1O[C@@H](n2cnc3c(NC4CCCC4)ncnc32)[C@H](O)[C@H]1NC(=O)CCCc1cccs1 [N-[5-(6-Cyclopentylamino-purin-9-yl)-4-hydroxy-2-methyl-tetrahydro-furan-3-yl]-4-thiophen-2-yl-butyramide]
0.7 | O=C(N[C@@H]1[C@@H](O)[C@H](n2cnc3c(NC4CCCC4)ncnc32)O[C@@H]1CO)c1ccc(F)c(Cl)c1 [3-Chloro-N-[5-(6-cyclopentylamino-purin-9-yl)-4-hydroxy-2-hydroxymethyl-tetrahydro-furan-3-yl]-4-fluoro-benzamide]
0.84 | C[C@H]1O[C@@H](n2cnc3c(NC4CCCC4)ncnc32)[C@H](O)[C@H]1NC(=O)C1(c2ccccc2)CCCC1 [1-Phenyl-cyclopentanecarboxylic acid [5-(6-cyclopentylamino-purin-9-yl)-4-hydroxy-2-methyl-tetrahydro-furan-3-yl]-amide]
0.94 | Cn1cnc2c(NC3CCCC3)ncnc21
0.72 | C[C@H]1O[C@@H](n2cnc3c(NC4CCCC4)ncnc32)[C@H](O)[C@H]1NC(=O)C1CCCC[C@H]1C(=O)c1cccs1 (some centres undefined) [2-(Thiophene-2-carbonyl)-cyclohexanecarboxylic acid [5-(6-cyclopentylamino-purin-9-yl)-4-hydroxy-2-methyl-tetrahydro-furan-3-yl]-amide]
0.73 | Cc1ccc(C(=O)N[C@@H]2[C@@H](O)[C@H](n3cnc4c(NC5CCCC5)ncnc43)O[C@@H]2CO)cc1C [N-[5-(6-Cyclopentylamino-purin-9-yl)-4-hydroxy-2-hydroxymethyl-tetrahydro-furan-3-yl]-3,4-dimethyl-benzamide]
